Data taken from paper PMC12849484 (Microbial Cell Factories, 2025).

Key:
[1] = tested on: D-lactate-pyruvate pathway in Synechocystis sp. PCC 6803 cells; experiment: LC-MS quantification of intracellular pyruvate and surrounding metabolites; type: cell-based; settings: 10 µM, normalized to WT
Summary of the method: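 Cells were exposed to test conjugate at final 10 µM, with untreated wild-type and Δddh strain as comparators, and sampled at 24 and 48 h. For each sample, 8 mL culture was membrane-filtered (0.2 µm) and extracted; the aqueous phase was dried and analysed by LC-MS against 1–100 µg/mL standards. Values were normalized to untreated wild-type; ≥3 replicates; ANOVA.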

[2] = tested on: Synechocystis sp. PCC 6803; experiment: Growth curves; type: cell-based; settings: OD730 over 72 h, triplicates
Summary of the method: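 Synechocystis subcultures in BG11 (10 mL, starting OD730 0.2) were pre-incubated 23 h, then given test conjugate from a 1 mM water stock to final 2, 4, 6, 8 or 10 µM. Controls were untreated cells and 10 µM non-specific CPP-PNA. Hour 0 was 1 h after addition. OD730 was followed over time; triplicates, mean ± SD.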

Sequence | D-lactate level at 24 h ([1]; 24 h, N = 3) | change in acetyl-CoA concentration ([1]; 24 h, N = 3) | change in malate concentration ([1]; 24 h, N = 3) | change in phosphoenolpyruvate (PEP) concentration ([1]; 24 h, N = 3) | increase in pyruvate compared to untreated wild-type ([1]; 24 h, N = 3) [fold] | increase in D-lactate accumulation compared to wild-type ([1]; 48 h post-treatment, at least three replicates) [fold] | growth inhibition at 10 µM [2]
TTCATGACGA [CPP-Syn6803ddh] | consistently low | minimal or no changes | minimal or no changes | minimal or no changes | 2.5 | 3 | –
CTCATAGATC [CPP-ncPNA] | – | – | – | – | – | – | no growth inhibition
